# According to publication PMC5062748 (Drug development research, 2016):
# Target: T1, HNE (Homo sapiens, UniProt P08246)
# T1 sequence (P08246 30-247 limits assumed): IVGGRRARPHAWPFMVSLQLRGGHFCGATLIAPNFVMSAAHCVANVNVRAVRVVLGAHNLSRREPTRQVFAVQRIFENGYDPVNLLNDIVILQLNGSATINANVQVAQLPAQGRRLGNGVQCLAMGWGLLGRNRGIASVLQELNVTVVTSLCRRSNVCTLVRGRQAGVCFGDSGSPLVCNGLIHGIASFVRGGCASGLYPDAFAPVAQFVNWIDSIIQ
# Assay: HNE inhibition assay
# Type: biochemical
# Conditions: not given
# Method in brief: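 Human neutrophil elastase (20 mU/mL) in 200 mM Tris–HCl pH 7.5, 0.01% BSA, 0.05% Tween-20, with test compound at varied concentrations (DMSO final 1%, top 50 µM). Reaction started with 25 µM substrate. Fluorescence (ex 355/em 460 nm) read every 30 s for 10 min at 25 °C. IC50 from % inhibition vs log concentration (≥6 points). Mean ± SD of three independent experiments.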
row,IC50,Compound
1,12.2 ± 2.3 µM,"CCOC(=O)c1cn(C(=O)c2ccc(F)cc2)c2ccccc12 [2g, Ethyl 1-(4-fluorobenzoyl)-1H-indole-3-carboxylate]"
2,10.5 ± 1.7 µM,"CCOC(=O)c1cn(C(=O)c2ccc(C)cc2)c2cc(Br)ccc12 [7c, Ethyl 6-bromo-1-(4-methylbenzoyl)-1H-indole-3-carboxylate]"
3,3.8 ± 0.4 µM,"CCOC(=O)c1cn(C(=O)c2ccc(Cl)cc2)c2ccccc12 [2e, Ethyl 1-(4-chlorobenzoyl)-1H-indole-3-carboxylate]"
4,45.3 ± 6.7 µM,"Cc1ccc(C(=O)n2cc(C(=O)Nc3ccccc3)c3ccccc32)cc1 [5c, 1-(4-methylbenzoyl)-N-phenyl-1H-indole-3-carboxamide]"
5,21.6 ± 3.3 µM,"CCOC(=O)c1cn(C(=O)c2cccc(C)c2)c2ccc(Br)cc12 [7a, Ethyl 5-bromo-1-(3-methylbenzoyl)-1H-indole-3-carboxylate]"
6,2.4 ± 0.4 µM,"CCOC(=O)c1cn(C(=O)c2cccc(C)c2)c2ccc([N+](=O)[O-])cc12 [7d, Ethyl 1-(3-methylbenzoyl)-5-nitro-1H-indole-3-carboxylate]"
7,13.2 ± 1.8 µM,"CCOC(=O)c1cn(C(=O)c2ccc(C)cc2)c2ccc([N+](=O)[O-])cc12 [7e, Ethyl 1-(4-methylbenzoyl)-5-nitro-1H-indole-3-carboxylate]"

# Same assay, conditions: highest tested concentration 50 µM
row,HNE inhibitory activity (in words),Compound
1,inactive,"CCOC(=O)c1cn(C(=O)c2cccc(C)c2)c2ccccc12 [2c, Ethyl 1-(3-methylbenzoyl)-1H-indole-3-carboxylate]"
2,lack of activity,"CCOC(=O)c1cn(-c2cccc(C)c2)c2ccccc12 [2a, Ethyl 1-(m-tolyl)-1H-indole-3-carboxylate]"
3,no activity,"CCOC(=O)c1cn(C(=O)c2ccc(C)cc2)c2ccc(NC(C)=O)cc12 [compound 9, Ethyl 5-acetamido-1-(4-methylbenzoyl)-1H-indole-3-carboxylate]"
4,no activity,"CCOC(=O)c1cn(C(=O)c2ccc(C)cc2)c2ccc(N)cc12 [compound 8, Ethyl 5-amino-1-(4-methylbenzoyl)-1H-indole-3-carboxylate]"
5,no activity,"CCOC(=O)c1cn(C(=O)c2cccc(C)c2)c2cc(Br)ccc12 [7b, Ethyl 6-bromo-1-(3-methylbenzoyl)-1H-indole-3-carboxylate]"
6,lack of activity,"Cc1ccc(S(=O)(=O)n2cc(C(=O)Nc3ccccc3)c3ccccc32)cc1 [5f, N-phenyl-1-tosyl-1H-indole-3-carboxamide]"
7,inactive,"CCOC(=O)c1cn(C(=O)c2cccc(Cl)c2)c2ccccc12 [2f, Ethyl 1-(3-chlorobenzoyl)-1H-indole-3-carboxylate]"
